Test results reported in ChEMBL document CHEMBL1649387, “Synthesis and evaluation of quinonoid compounds against tumor cell lines” (Eur J Med Chem, 2011).

Columns and labels:
[1] = test system: PBMC; assay: Cytotoxicity against human PBMC cells after 72 hrs by Alamar Blue assay; format: cell-based
[2] = test system: HL-60; assay: Cytotoxicity against human HL60 cells after 72 hrs by MTT assay; format: functional, cell-based; conditions: HL-60, 72 h
[3] = test system: MDA-MB-435; assay: Cytotoxicity against human MDA-MB-435 cells after 72 hrs by MTT assay; format: functional, cell-based; conditions: MDA-MB-435, 72 h
[4] = test system: HCT-8; assay: Cytotoxicity against human HCT8 cells after 72 hrs by MTT assay; format: functional, cell-based; conditions: HCT-8, 72 h
[5] = test system: SF-295; assay: Cytotoxicity against human SF295 cells after 72 hrs by MTT assay; format: functional, cell-based; conditions: SF-295, 72 h
[6] = test system: HL-60; assay: Induction of apoptosis in human HL60 cells assessed as apoptotic nuclei at 5 uM after 24 hrs by acridine orange/ethidium bromide staining based fluorescence microscopy; format: functional
How it was run: (§1)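 Cells exposed 24 h, with or without 24 h pretreatment with 1-bromoheptane. Cell suspension mixed with acridine orange/ethidium bromide (each 100 in PBS) and spread on slide. 300 cells counted per point by fluorescence microscopy to give % apoptotic cells. Mean ± S.E.M. of three experiments.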

[7] = test system: MDA-MB-435; assay: Induction of apoptosis in human MDA-MB-435 cells assessed as apoptotic nuclei at 5 uM after 24 hrs by acridine orange/ethidium bromide staining based fluorescence microscopy; format: functional; how it was run: as §1
[8] = test system: HCT-8; assay: Induction of apoptosis in human HCT8 cells assessed as apoptotic nuclei at 5 uM after 24 hrs by acridine orange/ethidium bromide staining based fluorescence microscopy; format: functional; how it was run: as §1
[9] = test system: SF-295; assay: Induction of apoptosis in human SF295 cells assessed as apoptotic nuclei at 5 uM after 24 hrs by acridine orange/ethidium bromide staining based fluorescence microscopy; format: functional; how it was run: as §1
[10] = test system: HL-60; assay: Induction of apoptosis in human HL60 cells assessed as apoptotic nuclei at 5 uM after 24 hrs by acridine orange/ethidium bromide staining based fluorescence microscopy in presence of 1-bromoheptane; format: functional; how it was run: as §1
[11] = test system: MDA-MB-435; assay: Induction of apoptosis in human MDA-MB-435 cells assessed as apoptotic nuclei at 5 uM after 24 hrs by acridine orange/ethidium bromide staining based fluorescence microscopy in presence of 1-bromoheptane; format: functional; how it was run: as §1
[12] = test system: HCT-8; assay: Induction of apoptosis in human HCT8 cells assessed as apoptotic nuclei at 5 uM after 24 hrs by acridine orange/ethidium bromide staining based fluorescence microscopy in presence of 1-bromoheptane; format: functional; how it was run: as §1
[13] = test system: SF-295; assay: Induction of apoptosis in human SF295 cells assessed as apoptotic nuclei at 5 uM after 24 hrs by acridine orange/ethidium bromide staining based fluorescence microscopy in presence of 1-bromoheptane; format: functional; how it was run: as §1

Q: Which results are given for `O=C1c2ccccc2C(=O)c2c1ccc1nc(-c3ccc(O)cc3)[nH]c21`?
A: IC50 [1]: > 14.7 µM; IC50 [2]: > 14.7 µM; IC50 [3]: > 14.7 µM; IC50 [4]: > 14.7 µM; IC50 [5]: > 14.7 µM; Activity [6]: 10.7%; Activity [7]: 9.56%; Activity [8]: 8.51%; Activity [9]: 5.93%; Activity [10]: 14.26%; Activity [11]: 13.07%; Activity [12]: 11.16%; Activity [13]: 10.18%

Q: Which IC50 [1] does the source give for `O=C1c2ccccc2C(=O)c2c1ccc1nc(-c3cccc(O)c3)[nH]c21` here?
A: The IC50 was > 14.7 µM.

Q: And the IC50 [2]?
A: Its IC50 is > 14.7 µM.

Q: And the IC50 [3]?
A: The IC50 was > 14.7 µM.

Q: What about the IC50 [4] of the same molecule?
A: The IC50 was > 14.7 µM.

Q: What about the IC50 [5] of the same molecule?
A: Its IC50 is > 14.7 µM.

Q: And the Activity [6]?
A: The Activity was 10.49%.

Q: And the Activity [7]?
A: Its Activity is 12.51%.

Q: And the Activity [8]?
A: Its Activity is 12.73%.

Q: What about the Activity [9] of the same molecule?
A: Its Activity is 13.51%.

Q: And the Activity [10]?
A: Its Activity is 8.17%.

Q: What about the Activity [11] of the same molecule?
A: Its Activity is 13.75%.

Q: And the Activity [12]?
A: The Activity was 7.25%.

Q: What about the Activity [13] of the same molecule?
A: Its Activity is 9.66%.

Q: For `CC(C)CCC1=C(OC2(CCC(C)C)C(=O)C(=O)C3=C(CCCC3)C2=O)C(=O)C2=C(CCCC2)C1=O` (configuration not stated), which IC50 [1] is on record?
A: Its IC50 is > 10.1 µM.

Q: What about the IC50 [2] of the same molecule?
A: The IC50 was > 10.1 µM.

Q: And the IC50 [3]?
A: The IC50 was > 10.1 µM.

Q: And the IC50 [4]?
A: The IC50 was > 10.1 µM.

Q: What about the IC50 [5] of the same molecule?
A: Its IC50 is > 10.1 µM.

Q: And the Activity [6]?
A: The Activity was 10.21%.

Q: And the Activity [7]?
A: The Activity was 8.38%.

Q: And the Activity [8]?
A: Its Activity is 5.85%.

Q: And the Activity [9]?
A: Its Activity is 8.33%.

Q: What about the Activity [10] of the same molecule?
A: Its Activity is 10.62%.

Q: What about the Activity [11] of the same molecule?
A: Its Activity is 13.72%.

Q: What about the Activity [12] of the same molecule?
A: The Activity was 10.33%.

Q: And the Activity [13]?
A: The Activity was 12.06%.

Q: What does the source list for `CCCC1=C(OC2(CCC)C(=O)C(=O)C3=C(CCCC3)C2=O)C(=O)C2=C(CCCC2)C1=O` (configuration not stated)?
A: IC50 [1]: > 11.4 µM; IC50 [2]: > 11.4 µM; IC50 [3]: > 11.4 µM; IC50 [4]: > 11.4 µM; IC50 [5]: > 11.4 µM; Activity [6]: 9.13%; Activity [7]: 8.56%; Activity [8]: 9.27%; Activity [9]: 11.73%; Activity [10]: 11.04%; Activity [11]: 12.09%; Activity [12]: 11.7%; Activity [13]: 13.97%
